Results as given in ChEMBL document CHEMBL3244186, “Synthesis and evaluation of the thiosemicarbazone, dithiocarbazonate, and 2'-pyrazinylhydrazone of pyrazinecarboxaldehyde as agents for the treatment of iron overload” (J Med Chem, 1979).

Legend:
[1] = Iron chelating activity assessed as removal of [59]-Fe from [59]-Fe-labeled transferrin at 1 mM measured per hr by spectrometric analysis; type: physicochemical; conditions: 1000 µM
Procedure, shortened: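 About 10^6 cpm of 59Fe-labeled transferrin in 1.0 mL of 0.1 M Hepes (pH 7.00), inside a dialysis sack, dialyzed at room temperature against 25.0 mL of 1.00 mM ligand in the same buffer. Dialysate aliquots of 1.00 mL taken at intervals were gamma-counted (800-1400 keV window). Initial release rates were derived from these counts.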

Mus musculus [2] = assay: Iron chelating activity in iron-overloaded BDF1 mouse assessed as iron level in spleen at 40 mg/kg, ip treated from day 8 to 13 after erythrocyte suspension injection on day 1, 3 and 5 by atomic absorption spectroscopic analysis; type: functional; conditions: route intraperitoneal
Procedure, shortened: (§1)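 Iron-loaded male BDF1 mice (10 per group) given ip drug in EtOH/Tween 80/saline vehicle daily on days 8-13. On day 15, under Et2O, mice were exsanguinated. Organs were washed, frozen, thawed, weighed and homogenized in 0.014 M NaCl made with iron-free water; supernatant iron was measured by AAS, as μg/mouse. Mean ± SD; t test versus iron-loaded vehicle control.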

[3] = Iron chelating activity assessed as removal of iron from ferritin after 20 hrs by atomic absorption spectrophotometric analysis; type: physicochemical
Procedure, shortened: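 Ferritin holding 1.34 mg total Fe was dialyzed at room temperature against 25.0 mL of 1.00 mM ligand solution. Iron in the dialysate was measured by atomic absorption spectroscopy at 20 h.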

Mus musculus [4] = assay: Iron chelating activity in iron-overloaded BDF1 mouse assessed as iron level in liver at 40 mg/kg, ip treated from day 8 to 13 after erythrocyte suspension injection on day 1, 3 and 5 by atomic absorption spectroscopic analysis; type: functional; conditions: route intraperitoneal; procedure, shortened: as §1
Mus musculus [5] = assay: Iron chelating activity in iron-overloaded BDF1 mouse assessed as iron level in heart at 40 mg/kg, ip treated from day 8 to 13 after erythrocyte suspension injection on day 1, 3 and 5 by atomic absorption spectroscopic analysis; type: functional; conditions: route intraperitoneal; procedure, shortened: as §1
Mus musculus [6] = assay: Iron chelating activity in iron-overloaded BDF1 mouse assessed as iron level in heart at 80 mg/kg, ip treated from day 8 to 13 after erythrocyte suspension injection on day 1, 3 and 5 by atomic absorption spectroscopic analysis; type: functional; conditions: route intraperitoneal; procedure, shortened: as §1
Mus musculus [7] = assay: Iron chelating activity in iron-overloaded BDF1 mouse assessed as iron level in liver at 80 mg/kg, ip treated from day 8 to 13 after erythrocyte suspension injection on day 1, 3 and 5 by atomic absorption spectroscopic analysis; type: functional; conditions: route intraperitoneal; procedure, shortened: as §1
Mus musculus [8] = assay: Iron chelating activity in iron-overloaded BDF1 mouse assessed as iron level in spleen at 80 mg/kg, ip treated from day 8 to 13 after erythrocyte suspension injection on day 1, 3 and 5 by atomic absorption spectroscopic analysis; type: functional; conditions: route intraperitoneal; procedure, shortened: as §1
Mus musculus [9] = assay: Iron chelating activity in iron-overloaded BDF1 mouse assessed as daily urinary iron level at 40 mg/kg, ip treated from day 8 to 13 after erythrocyte suspension injection on day 1, 3 and 5 by atomic absorption spectroscopic analysis; type: functional, Urine; conditions: route intraperitoneal
Mus musculus [10] = assay: Iron chelating activity in iron-overloaded BDF1 mouse assessed as iron level in lung at 40 mg/kg, ip treated from day 8 to 13 after erythrocyte suspension injection on day 1, 3 and 5 by atomic absorption spectroscopic analysis; type: functional; conditions: route intraperitoneal; procedure, shortened: as §1
Mus musculus [11] = assay: Iron chelating activity in iron-overloaded BDF1 mouse assessed as iron level in lung at 80 mg/kg, ip treated from day 8 to 13 after erythrocyte suspension injection on day 1, 3 and 5 by atomic absorption spectroscopic analysis; type: functional; conditions: route intraperitoneal; procedure, shortened: as §1
[12] = Binding affinity to FeSO4 assessed as stability constant at pH 7.4 after 1 hr; type: physicochemical; conditions: pH 7.4, 1 h
Procedure, shortened: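 Continuous-variation (Job) method: iron and ligand solutions diluted after 1 h to 10.00 mL with 50 mM barbital buffer (pH 7.4), all containing 0.100 M KNO3. Visible absorbance at λmax was read at several times to confirm equilibrium. Absorbance was plotted against metal/(metal + ligand) to give the stoichiometry and minimum stability constant.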

Mus musculus [13] = assay: Iron chelating activity in iron-overloaded BDF1 mouse assessed as transferrin saturation at 80 mg/kg, ip treated from day 8 to 13 after erythrocyte suspension injection on day 1, 3 and 5 relative to control; type: functional; conditions: route intraperitoneal
Procedure, shortened: (§2)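 Iron-loaded male BDF1 mice (10 per group) received ip drug daily on days 8-13, with non-loaded and iron-loaded vehicle-treated control groups. On day 15, blood collected by cardiac puncture under Et2O was pooled per group. Percent transferrin saturation was measured with a standard hematologic kit.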

Mus musculus [14] = assay: Iron chelating activity in iron-overloaded BDF1 mouse assessed as daily urinary iron level at 80 mg/kg, ip treated from day 8 to 13 after erythrocyte suspension injection on day 1, 3 and 5 by atomic absorption spectroscopic analysis; type: functional, Urine; conditions: route intraperitoneal
[15] = Binding affinity to Fe(NO3)3 assessed as stability constant at pH 7.4 after 1 hr; conditions: pH 7.4, 1 h
Mus musculus [16] = assay: Iron chelating activity in iron-overloaded BDF1 mouse assessed as transferrin saturation at 40 mg/kg, ip treated from day 8 to 13 after erythrocyte suspension injection on day 1, 3 and 5 relative to control; type: functional; conditions: route intraperitoneal; procedure, shortened: as §2
[17] = Binding affinity to Fe(NO3)3 assessed as stability constant at pH 7.5 after 1 hr; type: physicochemical; conditions: pH 7.5, 1 h
[18] = Binding affinity to FeSO4 assessed as stability constant at pH 7.5 after 1 hr; type: physicochemical; conditions: pH 7.5, 1 h

| Activity [1] | Activity [3] | Activity [12] | Activity [15] | Activity [17] | Activity [18] | Structure (SMILES) | Activity (Mus musculus [2]) | Activity (Mus musculus [4]) | Activity (Mus musculus [5]) | Activity (Mus musculus [6]) | Activity (Mus musculus [7]) | Activity (Mus musculus [8]) | Activity (Mus musculus [9]) | Activity (Mus musculus [10]) | Activity (Mus musculus [11]) | Activity (Mus musculus [13]) | Activity (Mus musculus [14]) | Activity (Mus musculus [16]) |
| --- | --- | --- | --- | --- | --- | --- | --- | --- | --- | --- | --- | --- | --- | --- | --- | --- | --- | --- |
| 0.3% |  |  |  |  |  | N/C(S)=N/N=C/c1ccccn1 |  |  |  |  |  |  |  |  |  |  |  |  |
| 0.3% | 1.4 µM | > 17 | > 25 |  |  | NC(=S)N/N=C/c1cnccn1 | 16.7 µg | 171 µg | 9.2 µg | 9.4 µg | 156 µg | 14.6 µg | 1.1 µg | 15.4 µg | 16.1 µg | 44% | 1.1 µg | 58% |
| 0.4% | 48.8 µM |  |  | > 25 | > 17 | S=C([S-])N/N=C/c1cnccn1.[Na+] | 14 µg | 193 µg | 8.5 µg | 10.6 µg | 176 µg | 18.6 µg | 1.4 µg | 14.8 µg | 17.7 µg | 27% | 5.5 µg | 51% |
